Source: paper PMC4467529 (Bioorganic & medicinal chemistry, 2015)
Entries after “also recorded” stand apart in the source; their conditions may differ.

Assays:
[1] = In vitro cytotoxicity, Neutral Red assay; type: cell-based; conditions: human, SK-MEL malignant melanoma cells
Method in brief: (§1)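 Cells were kept in RPMI-1640 with 10% bovine calf serum and amikacin 60 mg/L at 37 °C, 5% CO₂. They were seeded at 25,000 cells/well and grown 24 h, then exposed 48 h to test compound diluted in serum-free medium, tested up to 25 μg/ml. Viability was read by Neutral Red, as % decrease versus vehicle. IC50 came from dose curves, in triplicate, with doxorubicin as reference.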

[2] = In vitro cytotoxicity, Neutral Red assay; type: cell-based; conditions: African green monkey, Vero cells (kidney fibroblasts)
Method in brief: as §1

[3] = system: rat paw edema; experiment: Carrageenan-induced rat paw edema assay; type: in vivo; conditions: for in vivo anti-inflammatory activity (in words): rat paw edema, compared to ketorolac; for Edema thickness ±SEM, 1h / Edema thickness ±SEM, 2h / Edema thickness ±SEM, 3h / Edema thickness ±SEM, 4h: rat, 30 mg/kg intraperitoneally; for Edema thickness ±SEM, 1h: 1h after induction; for Edema thickness ±SEM, 2h: 2h after induction; for Edema thickness ±SEM, 3h: 3h after induction; for Edema thickness ±SEM, 4h: 4h after induction
Method in brief: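 Adult albino rats of both sexes (120–150 g), pre-hydrated with 3 ml water by gavage, in groups of five. Test compound or ketorolac tromethamine was suspended in distilled water with a few drops of Tween 80 and given i.p. 1 h before 1% carrageenan s.c. into the right hind subplantar paw. Controls got saline/Tween 80.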

[4] = In vitro cytotoxicity, Neutral Red assay; type: cell-based; conditions: pig, LLC-PK11 pig kidney epithelial cells
Method in brief: as §1

[5] = In vitro cytotoxicity, Neutral Red assay; type: cell-based; conditions: human, KB oral epidermal carcinoma cells
Method in brief: (§2)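 Cells grown in RPMI-1640 with 10% bovine calf serum and amikacin (60 mg/L), 37°C, 5% CO₂, 95% humidity. Seeded at 25,000 cells/well, grown 24 h. Test samples diluted in serum-free medium, exposure 48 h. Viable cells counted by Neutral Red uptake; % viability loss against vehicle control. IC50 from dose curves, triplicate, means reported.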

[6] = In vitro cytotoxicity, Neutral Red assay; type: cell-based; conditions: human, SK-OV-3 ovary carcinoma cells
Method in brief: as §2

| Compound | IC50 at 48 h [1] [µg/mL] | IC50 at 48 h [2] [µg/mL] | in vivo anti-inflammatory activity (in words) [3] | Edema thickness ±SEM, 1h [3] | Edema thickness ±SEM, 2h [3] | Edema thickness ±SEM, 3h [3] | Edema thickness ±SEM, 4h [3] | IC50 at 48 h [4] [µg/mL] | IC50 at 48 h [5] [µg/mL] | IC50 at 48 h [6] [µg/mL] |
| --- | --- | --- | --- | --- | --- | --- | --- | --- | --- | --- |
| O=c1sc2ccccc2n1CCCCCCN1CCN(CCCCCCn2c(=O)sc3ccccc32)CC1 [Compound 3j, 3,3′-(piperazine-1,4-diylbis(hexane-6,1-diyl))bis(benzo[d]thiaazol-2(3H)-one)] | > 25 | > 25 | significant anti-inflammatory and analgesic activity; also recorded: moderate activities compared to ketorolac | 95.50 ± 1.02 ×10^−2 mm | 97.24 ± 2.35 ×10^−2 mm | 101.6 ± 1.68 ×10^−2 mm | 123.5 ± 1.13 ×10^−2 mm | > 25 |  |  |
| O=c1sc2ccccc2n1CCCCCN1CCN(CCCCn2c(=O)sc3ccccc32)CC1 [Compound 5p, 3-(5-(4-(4-(2-oxobenzo[d]thiazol-3(2H)-yl)butyl)piperazin-1-yl)pentyl)benzo[d]thiazol-2(3H)-one] |  | > 25 |  |  |  |  |  | > 25 | > 25 | > 25 |
| c1ccc2oc(SCCCCN3CCN(CCCCSc4nc5ccccc5o4)CC3)nc2c1 [Compound 8a, 1,4-bis(4-(benzo[d]oxazol-2-ylthio)butyl)piperazine] |  | > 25 |  |  |  |  |  |  |  | > 25 |
| O=c1sc2ccccc2n1CCCCCCN1CCN(CCCCn2c(=O)sc3ccccc32)CC1 [Compound 5r, 3-(6-(4-(4-(2-oxobenzo[d]thiazol-3(2H)-yl)butyl)piperazin-1-yl)hexyl)benzo[d]thiazol-2(3H)-one] |  | > 25 |  |  |  |  |  | > 25 |  | > 25 |
| O=C(c1ccccc1)c1ccc2n1CCC2C(=O)O (stereo not shown) [Ketorolac, ketorolac tromethamine, reference compound] |  |  |  | 41.6 ± 2.02 ×10^−2 mm | 40.2 ± 2.82 ×10^−2 mm | 41.2 ± 2.06 ×10^−2 mm | 40.4 ± 1.52 ×10^−2 mm |  |  |  |
| O=c1oc2ccccc2n1CCCCCCN1CCN(CCCCCn2c(=O)oc3ccccc32)CC1 [Compound 5s, 3-(5-(4-(6-(2-oxobenzo[d]oxazol-3(2H)-yl)hexyl)piperazin-1-yl)pentyl)benzo[d]oxazol-2(3H)-one] |  | > 25 |  |  |  |  |  | > 25 | > 25 | > 25 |
| O=c1sc2ccccc2n1CCCCCCN1CCN(CCCCCn2c(=O)sc3ccccc32)CC1 [Compound 5t, 3-(5-(4-(6-(2-oxobenzo[d]thiazol-3(2H)-yl)hexyl)piperazin-1-yl)pentyl)benzo[d]thiazol-2(3H)-one] | > 25 |  | significant anti-inflammatory and analgesic activity; also recorded: moderate activities compared to ketorolac | 93.01 ± 1.93 ×10^−2 mm | 91.57 ± 2.63 ×10^−2 mm | 109.24 ± 1.36 ×10^−2 mm | 127.34 ± 1.87 ×10^−2 mm | > 25 | > 25 |  |
| O=c1sc2ccccc2n1CCCCCN1CCN(CCCCCn2c(=O)sc3ccccc32)CC1 [Compound 3h, 3,3′-(piperazine-1,4-diylbis(pentane-5,1-diyl))bis(benzo[d]thiazol-2(3H)-one)] |  | > 25 |  |  |  |  |  | > 25 | > 25 |  |
| O=c1sc2ccccc2n1CCCCCN1CCN(CCCn2c(=O)sc3ccccc32)CC1 [Compound 5l, 3-(3-(4-(5-(2-oxobenzo[d]thiazol-3(2H)-yl)pentyl)piperazin-1-yl)propyl)benzo[d]thiazol-2(3H)-one] |  | > 25 |  |  |  |  |  | > 25 | > 25 | > 25 |
